Results from ChEMBL document CHEMBL2375264, “Potent naphthoquinones against antimony-sensitive and -resistant Leishmania parasites: synthesis of novel α- and nor-α-lapachone-based 1,2,3-triazoles by copper-catalyzed azide-alkyne cycloaddition” (Eur J Med Chem, 2013).

Tests used:
[1] = test system: Leishmania infantum; test: Antileishmanial activity against antimony-resistant Leishmania infantum MCAN/BR/2002/BH400 promastigote infected in Swiss mouse peritoneal macrophages after 72 hrs; type: functional, organism-based; details: MCAN/BR/2002/BH400, 72 h
Method in brief: (§1)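 Promastigotes of Sb(III)-sensitive and -resistant lines (resistant to Sb(III) up to 2700), maintained at 25 °C, pH 7.0, in α-MEM with 10% heat-inactivated FBS, kanamycin, ampicillin, L-glutamine, hemin and biopterin. Drugs dissolved in DMSO, diluted in α-MEM across a concentration range, final DMSO ≤0.2%.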

[2] = Selectivity index, ratio of CC50 for Swiss mouse peritoneal macrophages to IC50 for antimony-resistant Leishmania amazonensis MHOM/BR/1989/BA199 promastigote; type: functional
Method in brief: (§2)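 SI = CC50/IC50. CC50 comes from Swiss mouse peritoneal macrophages, harvested by lavage with cold RPMI-1640 lacking FBS. Cells seeded at 4.0 × 10⁶/mL, allowed to adhere 1 h, then washed free of non-adherent cells. Viability read by MTT (5 mg/mL stock, 4 h).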

[3] = Selectivity index, ratio of CC50 for Swiss mouse peritoneal macrophages to IC50 for antimony-sensitive Leishmania amazonensis MHOM/BR/1989/BA199 promastigote; type: functional
Method in brief: (§3)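 SI = CC50 / IC50. CC50 is from Swiss mouse peritoneal macrophages, read by MTT after lavage and 1 h adherence. […] Promastigotes grown in α-MEM with 10% heat-inactivated FBS, hemin and biopterin, pH 7.0, 25 °C. DMSO ≤0.2% final. Triplicate.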

[4] = Selectivity index, ratio of CC50 for Swiss mouse peritoneal macrophages to IC50 for antimony-sensitive Leishmania infantum MCAN/BR/2002/BH400 promastigote; type: functional; method in brief: as §3
[5] = Cytotoxicity against Swiss mouse peritoneal macrophages after 24 hrs by MTT assay; type: cell-based, Peritoneal macrophage cell
Method in brief: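 Macrophages from peritoneal lavage of Swiss mice with cold FBS-free RPMI-1640. Cells seeded at 4.0 × 10⁶/mL, adhered 1 h, non-adherent cells washed off. Compounds were DMSO stocks diluted in medium over a concentration range, final DMSO ≤0.2%. Viability read by MTT (5 mg/mL solution, 4 h further incubation). CC50 taken as the 50% cytotoxic concentration.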

[6] = test system: Leishmania amazonensis; test: Antileishmanial activity against antimony-resistant Leishmania amazonensis MHOM/BR/1989/BA199 promastigote infected in Swiss mouse peritoneal macrophages after 72 hrs; type: functional, organism-based; details: MHOM/BR/1989/BA199, 72 h; method in brief: as §1
[7] = test system: Leishmania amazonensis; test: Antileishmanial activity against antimony-sensitive Leishmania amazonensis MHOM/BR/1989/BA199 promastigote infected in Swiss mouse peritoneal macrophages after 72 hrs; type: functional, organism-based; details: MHOM/BR/1989/BA199, 72 h; method in brief: as §1
[8] = test system: Leishmania infantum; test: Antileishmanial activity against antimony-sensitive Leishmania infantum MCAN/BR/2002/BH400 promastigote infected in Swiss mouse peritoneal macrophages after 72 hrs; type: functional, organism-based; details: MCAN/BR/2002/BH400, 72 h; method in brief: as §1
[9] = Selectivity index, ratio of CC50 for Swiss mouse peritoneal macrophages to IC50 for antimony-resistant Leishmania infantum MCAN/BR/2002/BH400 promastigote; type: functional; method in brief: as §2
[10] = test system: Leishmania amazonensis; test: Ratio of potassium antimonyl tartrate IC50 to compound IC50 for antimony-sensitive Leishmania amazonensis MHOM/BR/1989/BA199 promastigote infected in Swiss mouse peritoneal macrophages; type: functional
[11] = test system: Leishmania infantum; test: Ratio of potassium antimonyl tartrate IC50 to compound IC50 for antimony-sensitive Leishmania infantum MCAN/BR/2002/BH400 promastigote infected in Swiss mouse peritoneal macrophages; type: functional

Row | Compound | IC50 [1] | Ratio CC50/IC50 [2] | Ratio CC50/IC50 [3] | Ratio CC50/IC50 [4] | CC50 at 24 h [5] | IC50 [6] | IC50 [7] | IC50 [8] | Ratio CC50/IC50 [9] | Ratio IC50 [10] | Ratio IC50 [11]
1 | CCCCCCc1cn(C2C3=C(OC2(C)C)C(=O)c2ccccc2C3=O)nn1 (stereo not drawn) | 1120 nM | 0.65 | 0.25 | 2.47 | 2770 nM | 4230 nM | 11000 nM | 1120 nM | 2.47 | – | –
2 | CCCCCc1cn(C2C3=C(OC2(C)C)C(=O)c2ccccc2C3=O)nn1 (stereo not drawn) | 1140 nM | 14 | 7.29 | 15.02 | 16000 nM | 1140 nM | 2190 nM | 1050 nM | 14 | – | –
3 | CCC(C)(O)c1cn(C2C3=C(OC2(C)C)C(=O)c2ccccc2C3=O)nn1 (stereo not drawn) | 25400 nM | 0.66 | 0.99 | 12.36 | 17900 nM | 27000 nM | 18000 nM | 1450 nM | 0.7 | – | –
4 | CC(C)(O)c1cn(C2C3=C(OC2(C)C)C(=O)c2ccccc2C3=O)nn1 (stereo not drawn) | 1320 nM | 2.71 | 1.39 | 12.78 | 19800 nM | 7310 nM | 14200 nM | 1550 nM | 15.01 | – | –
5 | CC1(C)OC2=C(C(=O)c3ccccc3C2=O)C1n1cc(C2CCCCC2)nn1 (stereo not drawn) | 1780 nM | 13.47 | 5.35 | 10.23 | 18700 nM | 1390 nM | 3500 nM | 1830 nM | 10.51 | – | –
6 | CC(C)=CC1=C(O)C(=O)c2ccccc2C1=O | > 100000 nM | – | <0.15 | <0.15 | 14600 nM | > 100000 nM | > 100000 nM | > 100000 nM | – | – | –
7 | CC1(C)OC2=C(C(=O)C(=O)c3ccccc32)C1n1cc(-c2ccccc2)nn1 (stereo not drawn) | 1040 nM | 3.32 | 3.08 | 3.42 | 3420 nM | 1030 nM | 1110 nM | 1000 nM | 3.29 | 23 | 15.5
8 | CC1(C)CC2=C(O1)C(=O)c1ccccc1C2=O | 1280 nM | 0.5 | 0.28 | 0.5 | 770 nM | 1540 nM | 2720 nM | 1540 nM | 0.6 | – | –
9 | CC1(C)CCC2=C(O1)C(=O)c1ccccc1C2=O [ALPHA-LAPACHONE] | 5850 nM | 0.25 | 0.24 | 0.27 | 3800 nM | 15200 nM | 16100 nM | 13900 nM | 0.65 | – | –
10 | CC(C)=CCC1=C(O)C(=O)c2ccccc2C1=O [LAPACHOL] | 99900 nM | 0.94 | 0.58 | 1.71 | 59300 nM | 63300 nM | 102000 nM | 34700 nM | 0.59 | – | –
11 | CC1(C)CCC2=C(O1)c1ccccc1C(=O)C2=O [LAPACHONE] | 1130 nM | 0.57 | 0.27 | 1.14 | 790 nM | 1390 nM | 2900 nM | 670 nM | 0.7 | – | –
12 | CC1(C)CC2=C(O1)c1ccccc1C(=O)C2=O [NOR-BETA-LAPACHONE] | 1600 nM | 0.97 | 0.62 | 1.36 | 1550 nM | 1590 nM | 2480 nM | 1140 nM | 0.97 | – | –
